# The list is not random: actives were taken first. Their share in the collection is about 3.8%.
# CHO parental Ca: counter-screen: ATP calcium response change in parental CHO cells | parental CHO-K1, ATP-induced calcium, Fluo-8 fluorescence | inhibition, % at 5.6 µM | 330,000 compounds, 0.63% hits | AID 463079;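 active = inhibition above that plate's mean sample inhibition plus 3 SD, cut at about 26% in these data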;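 note: 0% = ATP-challenged DMSO wells and 100% = DMSO wells without ATP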
#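 Material: parental CHO cells / Compound: single nominal dose of 5.6 µM per compound / Signal: Fluo-8 fluorescence / Replicates: singlicate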
# OX1R antag-1: blocks the human orexin 1 receptor. inhibition, % at 5 µM. O43613. CHO/OX1R cells, Fluo-8 calcium fluorescence, orexin A. 330,000 compounds, 0.43% hits;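 active = inhibition above its plate's threshold, mean inhibition of all tested compounds on the plate plus 3 SD, cut at about 37% in these data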;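 note: 0% = orexin A challenge wells and 100% = SB-334867-A antagonist wells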
# MPTP block: permeability transition pore inhibition; isolated mouse mitochondria, Ca2+ swelling absorbance, 30 min; inhibition, % at 10 µM; 360,000 compounds, 1.4% hits;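 active = inhibition of 50% or more, scaled per plate between neutral and stimulator controls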;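 note: 0% = DMSO wells given calcium and 100% = 1 mM EGTA wells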
# OX1R antag-2: blocks the human orexin 1 receptor | O43613 | OX1R-expressing cells, FRET antagonist read-out | inhibition, % at 6.6 µM | 330,000 compounds, 1.8% hits | AID 485270; in the data active = inhibition mostly above about 38%, no sharp cut-off; inactive = mostly below about 40%;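 note: 0% = agonist challenge alone and 100% = reference antagonist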
# GPR7 antag: human neuropeptides B/W receptor 1 antagonism; P48145; GPR7-expressing cells, fluorescence antagonist assay; inhibition, % at 4.4 µM; 290,000 compounds, 1.1% hits; AID 1861; in the data active = inhibition above about 16%, passing the limit was not always enough;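 note: cells stimulated with the agonist NPW; 0% = agonist with vehicle and 100% = vehicle without agonist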
# Target sequence (P48145 whole entry, looked up): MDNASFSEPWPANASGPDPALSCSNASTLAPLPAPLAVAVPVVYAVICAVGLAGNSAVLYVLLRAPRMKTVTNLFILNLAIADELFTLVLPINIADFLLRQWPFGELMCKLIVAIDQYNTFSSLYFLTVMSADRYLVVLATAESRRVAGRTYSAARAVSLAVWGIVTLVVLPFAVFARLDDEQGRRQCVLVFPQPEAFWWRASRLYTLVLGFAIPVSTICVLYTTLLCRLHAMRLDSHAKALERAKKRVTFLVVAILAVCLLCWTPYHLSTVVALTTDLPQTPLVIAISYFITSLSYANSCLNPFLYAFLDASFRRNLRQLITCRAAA
# An asterisk follows results filed as active; · = no result given.
SMILES,CHO parental Ca,OX1R antag-1,MPTP block,OX1R antag-2,GPR7 antag
O=C(Nc1cccc2ccccc12)c1csc(COCCO)n1,·,·,-1.0,·,·
Cc1c(O)cc2c(c1O)C(=O)CC(c1ccccc1)O2 (stereo not given),100.1*,105.1*,-0.6,3.5,·
Cc1ccc(NC(=S)NCCN(C2CCCCC2)C2CCCC2)cc1,-19.0,-33.9,2.9,5.6,31.1*
COc1ccc(C)cc1NC(=O)C1CCCN1S(=O)(=O)c1ccccc1F (stereo not given),-25.3,14.1,0.9,51.7*,·
COc1ccccc1CNc1nc(NCc2cnc(C)cn2)c2sccc2n1,·,·,-0.8,·,·
Cc1ccc(S(=O)(=O)NCC2CCCO2)cc1 (stereo not given),-10.3,-2.0,1.7,2.5,-8.9
O=C(c1ccco1)N1CCN(c2ncnc3c2nnn3Cc2ccccc2Cl)CC1,-35.8,-25.5,0.1,19.3,-2.6
COCc1c(C(=O)NCCOc2ccc(Cl)cc2)oc2ccccc12,-24.0,-8.4,0.0,34.4*,·
CCOC(=O)C1=C(CSc2nc3ccccc3s2)NC(=O)NC1c1cc(C)ccc1C (stereo not given),-28.7,26.6,3.6,48.8*,-4.0
O=S(=O)(c1cccc2nsnc12)N1CCNCC1,3.2,-13.4,-1.1,54.7*,-3.0
CCCn1c(/C=C/c2ccccc2)nc2ccccc21,-29.7,-34.1,-1.5,12.5,-0.3
NC1=Nc2cccc3cccc1c23,10.5,-4.2,-1.9,71.0*,-10.0
CCOC(=O)N1CCN(c2cc(NCCO)c([N+](=O)[O-])c3nonc23)CC1,-3.9,-16.2,-3.2,20.2,-9.4
COc1ccc(CCNC(=O)c2ccc(Cl)c(S(=O)(=O)N3CCCCCC3)c2)cc1,26.8*,46.3*,3.0,15.3,·
CCc1ccc(-c2cc3c(=O)n(CC(=O)NCCN4CCCCC4C)nc(C)n3n2)cc1 (stereo not given),-14.1,-5.4,-0.6,5.0,12.0
O=C(CSc1ccc2ccccc2n1)NCc1ccc2c(c1)OCO2,-26.8,-6.2,0.0,53.5*,-21.0
C/C(=N\NC(=O)C1CC1)c1ccc(N2CCOCC2)cc1,16.4,-0.5,-0.6,16.4,16.5*
Cc1ccc(OCc2nc(C#N)c(NCc3ccc4c(c3)OCO4)o2)cc1,-4.2,-15.1,0.6,39.6,7.1
OCCSc1nc(-c2ccccc2)nc2ccc(F)cc12,-16.8,-15.0,3.6,47.2*,-6.6
Cc1ccc(OCc2nnc(SCc3nc4ccccc4[nH]3)n2Cc2ccco2)cc1,32.4*,36.3,3.9,61.8,-2.2
CCOC(=O)C1CCN(C(=O)COC(=O)CSc2ccc(C(N)=O)cc2[N+](=O)[O-])CC1,-4.8,-10.9,-0.6,55.1*,-9.8
COc1ccc([N+](=O)[O-])cc1NC(=S)NC(C)=O,-2.1,-12.8,-0.7,12.1,-4.3
O=C(NCc1cccc(F)c1)C1CCC(=O)N(C2CC2)C1 (stereo not given),8.3,-5.9,1.3,34.0,-11.2
O=[n+]1c2c(n([O-])c3cc(F)c(N4CCCC4)cc31)CCCC2,4.6,-0.3,-0.3,52.5*,-5.7
CC1(N2CCCCC2)C(=O)c2ccccc2C1=O,1.5,-16.6,0.6,8.8,-9.1
SMILES,CHO parental Ca,OX1R antag-1,MPTP block,OX1R antag-2,GPR7 antag
COc1cc(CNC(C)C)c(Br)cc1OC1CCCC1,2.1,-27.3,1.1,9.2,-12.4
CCOC(=O)c1sc(NC(=O)c2ccc(Br)o2)cc1C,-19.4,-25.5,0.3,45.3*,-5.0
COCCCN1C(=O)C(CC(=O)NCc2cccc3ccccc23)CC(C(=O)N(C)C)=C1C (stereo not given),·,·,-0.7,·,·
Cc1cc(C(=O)NNC(=O)c2cccc([N+](=O)[O-])c2)n[nH]1,-0.9,6.7,-0.7,28.1*,·
CN(C)CCN(C(=O)C1CCN(S(=O)(=O)c2cccs2)CC1)c1nc2ccc(F)cc2s1,-6.1,-18.1,11.6,3.7,·
Cc1ccc(-n2cc(CN3CCC(CO)(Cc4ccccc4)CC3)cn2)cc1,-17.6,-29.3,·,11.0,20.2*
CCC(NC(=O)Cc1c(C)c2cc3c(cc2oc1=O)OC(C)(C)CC3)C(=O)O (stereo not given),-5.6,-16.6,0.7,4.5,0.6
N#CCc1nc2ccc(S(=O)(=O)N3CCOCC3)cc2s1,34.7*,40.9*,4.7,6.2,4.7
CCN(CC)S(=O)(=O)c1ccc(C(=O)Nc2ccc(Cc3ccncc3)cc2)cc1,84.6*,81.7*,8.1,39.2*,20.9
COc1cccc(NC(=O)c2cc3cccc(OC)c3o/c2=N\O)c1,15.6,40.4*,·,93.1*,-18.5
CCNC(=O)NC(=O)C(C)OC(=O)[C@H](C)NS(=O)(=O)c1c(C)c(C)cc(C)c1C (stereo not given in full),-24.0,-14.1,0.2,13.5,-1.8
COc1cccc2c1C(=O)c1c(O)c3c(c(O)c1C2=O)C[C@@](O)(C(=O)CO)C[C@@H]3O[C@H]1C[C@H](N)[C@H](O)[C@H](C)O1,23.9,26.6,6.2,44.1*,4.9
CC(CNC(=O)Cn1ccc2cc(S(=O)(=O)N3CCCC3)ccc21)c1ccccc1 (stereo not given),-20.0,14.6,-1.4,42.8*,-3.0
Cn1c(O)c(N=NC(=O)CNC(=O)c2cccnc2)c2ccccc21,-7.2,-10.7,-1.7,42.6*,-2.4
CN(Cc1ccc(Cl)cc1)C(c1cc2ccccc2o1)c1nnnn1C(C)(C)C (stereo not given),·,·,-0.1,·,·
C=CCNC(=O)COC(=O)c1ccc(Sc2nncn2C)c([N+](=O)[O-])c1,5.0,-22.6,-1.2,72.7*,1.0
O=C(Nc1ccccc1)c1cc(C2COCCN2C(=O)c2cccs2)on1 (stereo not given),·,·,0.1,·,·
Cc1ccsc1CN(C)c1ncnc2ccc(-c3ccoc3)cc12,·,·,-0.3,·,·
O=C(COC(=O)/C=C/c1ccc(F)cc1)NC1CCS(=O)(=O)C1 (stereo not given),·,·,-1.1,·,·
NC(=O)c1ccc(NCc2ccco2)c([N+](=O)[O-])c1,-1.7,-1.5,-1.9,128.4*,-4.6
O=S(=O)(NCc1cc(-c2ccc(Cl)cc2)no1)c1ccccc1,2.3,4.1,4.5,17.8,-4.4
Cn1cc(C(=O)N/N=C/c2ccc3c(c2)OCO3)c2ccccc21,-4.5,11.2,3.7,43.1*,1.1
COc1ccccc1NC(=O)c1nnn(Cc2ccccc2)c1NC(C)=O,-17.6,-28.5,-0.1,8.3,-5.4
CC1CCCC(NC(=O)COC(=O)c2ccc([N+](=O)[O-])s2)C1C (stereo not given),2.2,12.2,-3.2,44.1*,·
COc1ccc(NC(=O)[C@@H]2CCCN2S(=O)(=O)c2ccccc2F)cc1S(=O)(=O)N1CCCCC1,-20.2,23.3,-0.8,32.5,·
SMILES,CHO parental Ca,OX1R antag-1,MPTP block,OX1R antag-2,GPR7 antag
CC(C)(C)c1ccc(Cn2cnc(-c3ccc([N+](=O)[O-])cc3)c2)cc1,42.3*,-22.6,21.6,15.2,-2.6
CCOC(=O)c1c(NC(=O)CSc2ncnc3[nH]ncc23)sc2c1CCC(C)C2 (stereo not given),-4.5,16.7,2.2,15.2,-13.9
O=C(O)Cn1nnc(-c2ccccc2)c1COc1ccccc1,·,·,-0.7,·,·
O=S1(=O)CC(N2CCN(CCO)CC2)CN1CCc1ccccc1 (stereo not given),·,·,-0.3,·,·
O=S(=O)(c1ccc(C2CCCCC2)cc1)N1CCCC1,51.6*,-7.8,7.1,12.3,-9.9
CCOCCCNC(=S)Nc1cc(C)cc(C)c1,-3.6,-3.3,-1.0,8.8,-13.5

# Screening data (PubChem)
